# The source made the active and inactive calls. The rule behind the calls is not given here.
# Assays:
# [1] = molecular target: Tyrosine-protein kinase ZAP-70 (Homo sapiens) (UniProt P43403); experiment: Inhibition of C-terminal His6 tagged recombinant human full length ZAP-70 expressed in Sf21 cells assessed as residual activity at 0.1 uM relative to control
# [2] = molecular target: Testis-specific serine/threonine-protein kinase 1 (Homo sapiens) (UniProt Q9BXA7); experiment: Inhibition of 6His-tagged recombinant human full length TSSK1 expressed in baculovirus infected Sf21 cells assessed as residual activity at 1 uM relative to control
# [3] = Antiproliferative activity against human NCI-H2110 cells assessed as inhibition of cell growth incubated for 72 hrs by cell-titer glo assay; format: functional, cell-based; conditions: NCI-H2110, 72 h
# How it was run: (§1)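 Cells from ATCC or ECACC, kept in supplier-recommended medium with 1% penicillin-streptomycin at 37°C, 5% CO₂. Seeded at 10,000–30,000/cm² (adherent) or 100,000/mL (nonadherent) in medium with 10% fetal calf serum. Dosed after 24 h in duplicate with serial dilutions. Viable cells read by CellTiter-Glo 72 h later. IC50 from sigmoidal fit. At least two independent experiments.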
# [4] = test system: NCI-H1299; experiment: Antiproliferative activity against human NCI-H1299 cells assessed as inhibition of cell growth incubated for 72 hrs by cell-titer glo assay; format: functional, cell-based; conditions: NCI-H1299, 72 h; how it was run: as §1
# [5] = Antiproliferative activity against human COLO 206F cells assessed as inhibition of cell growth incubated for 72 hrs by cell-titer glo assay; format: functional, cell-based
# How it was run: (§2)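 Cells seeded 10,000–30,000/cm² (adherent) or 100,000/mL (suspension) in medium with 10% fetal calf serum; after 24 h treated in duplicate with serial dilutions for 72 h. Viable cells read by CellTiter-Glo luminescence; IC50 from sigmoidal fit; at least two independent experiments.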
# [6] = test system: HCC1806; experiment: Antiproliferative activity against human HCC1806 cells assessed as inhibition of cell growth incubated for 72 hrs by cell-titer glo assay; format: functional, cell-based; conditions: HCC1806, 72 h
# How it was run: (§3)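 Cells seeded at 10,000–30,000/cm² (adherent) or 100,000/mL (nonadherent) in medium with 10% fetal calf serum; after 24 h, treated in duplicate with serial dilutions for 72 h. Viable cell number read by CellTiter-Glo luminescence; IC50 from sigmoidal fit; at least two independent experiments.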
# [7] = test system: CCRF-CEM; experiment: Antiproliferative activity against human CCRF-CEM cells assessed as inhibition of cell growth incubated for 72 hrs by cell-titer glo assay; format: functional, cell-based; how it was run: as §2
# [8] = molecular target: cGMP-dependent protein kinase 1 (Homo sapiens) (UniProt Q13976); experiment: Inhibition of N-terminal 6His-tagged recombinant, full-length human PKG1alpha expressed in baculovirus infected Sf21 cells assessed as residual activity at 0.1 uM relative to control
# [9] = molecular target: Rho-associated protein kinase 2 (Homo sapiens) (UniProt O75116); experiment: Inhibition of N-terminal His6-tagged recombinant human ROCK-II (11 to 552 residues) expressed in baculovirus infected Sf21 cells assessed as residual activity at 0.1 uM relative to control
# [10] = molecular target: Tyrosine-protein kinase BTK (Homo sapiens) (UniProt Q06187); experiment: Inhibition of N-terminal His6-tagged recombinant full-length human BTK expressed in baculovirus infected Sf21 cells assessed as residual activity at 0.1 uM relative to control
# [11] = test system: KM12; experiment: Antiproliferative activity against human KM12 cells assessed as inhibition of cell growth incubated for 72 hrs by cell-titer glo assay; format: functional, cell-based; conditions: KM12, 72 h; how it was run: as §3
# [12] = Inhibition of PDGFR (unknown origin) in presence of [gamma-33P]ATP; parameters: species or system Homo sapiens
# [13] = molecular target: Inhibitor of nuclear factor kappa-B kinase subunit beta (Homo sapiens) (UniProt O14920); experiment: Inhibition of N-terminal His6 tagged recombinant full-length human IKKbeta expressed in baculovirus infected Sf21 cells assessed as residual activity at 0.1 uM relative to control
# [14] = molecular target: Mitogen-activated protein kinase kinase kinase 5 (Homo sapiens) (UniProt Q99683); experiment: Inhibition of N-Terminal GST and C-terminal His6-tagged recombinant human ASK1 (649 to 946 residues) expressed in E. coli cell assessed as residual activity at 1 uM relative to control
# [15] = test system: Caco-2; experiment: Antiproliferative activity against human Caco-2 cells assessed as inhibition of cell growth incubated for 72 hrs by cell-titer glo assay; format: functional, cell-based; conditions: Caco-2, 72 h; how it was run: as §2
# [16] = test system: SK-MES-1; experiment: Antiproliferative activity against human SK-MES-1 cells assessed as inhibition of cell growth incubated for 72 hrs by cell-titer glo assay; format: functional, cell-based; conditions: SK-MES-1, 72 h
# [17] = test system: MDA-MB-453; experiment: Antiproliferative activity against human MDA-MB-453 cells assessed as inhibition of cell growth incubated for 72 hrs by cell-titer glo assay; format: functional, cell-based; conditions: MDA-MB-453, 72 h; how it was run: as §3
# [18] = test system: A2780; experiment: Induction of DNA damage in human A2780 cells assessed as H2AX phosphorylation at 0.5 to 1 uM incubated for 8 hrs followed by compound washout and measured after 24 to 48 hrs by Western blotting analysis; format: functional, cell-based; conditions: dose 0.5-1 µM
# [19] = molecular target: Tyrosine-protein kinase ABL2 (Mus musculus) (UniProt Q4JIM5); experiment: Inhibition of N-terminal His6-tagged recombinant mouse Arg (27 to end residues) expressed in Sf21 cells assessed as residual activity at 1 uM relative to control
# [20] = test system: HL-60; experiment: Antitumor activity against human HL-60 cells xenografted in nu/nu mouse assessed as efficacy parameter L0 at 60 mg/kg, po administered for 10 days relative to control; format: functional; conditions: time 10 day
# [21] = molecular target: Tyrosine-protein kinase Mer (Homo sapiens) (UniProt Q12866); experiment: Inhibition of N-terminal GST-tagged recombinant human Mer (557 to 882 residues) expressed in baculovirus infected Sf21 cells assessed as residual activity at 1 uM relative to control
# [22] = molecular target: RAF proto-oncogene serine/threonine-protein kinase (Homo sapiens) (UniProt P04049); experiment: Inhibition of N-terminal GST-tagged recombinant human c-RAF (306 to 648 residues) expressed in Sf9 cells assessed as residual activity at 0.1 uM relative to control
# [23] = test system: KARPAS-299; experiment: Antiproliferative activity against human KARPAS-299 cells assessed as inhibition of cell growth incubated for 72 hrs by cell-titer glo assay; format: functional, cell-based; conditions: KARPAS-299, 72 h; how it was run: as §3
# [24] = test system: NCI-H322M; experiment: Antiproliferative activity against human NCI-H322M cells assessed as inhibition of cell growth incubated for 72 hrs by cell-titer glo assay; format: functional, cell-based; how it was run: as §1
# [25] = Toxicity in nu/nu mouse xenografted with human HCT-116 cells assessed as body weight loss at 60 mg/kg, po administered for 8 days; format: organism-based; conditions: in vivo, 192 h, time 8 day
# [26] = test system: HOP-92; experiment: Antiproliferative activity against human HOP-92 cells assessed as inhibition of cell growth incubated for 72 hrs by cell-titer glo assay; format: functional, cell-based; conditions: HOP-92, 72 h; how it was run: as §3
# [27] = test system: CAL-12T; experiment: Antiproliferative activity against human CAL-12T cells assessed as inhibition of cell growth incubated for 72 hrs by cell-titer glo assay; format: functional, cell-based; how it was run: as §2
# [28] = molecular target: MAP kinase-activated protein kinase 5 (Homo sapiens) (UniProt Q8IW41); experiment: Inhibition of N-terminal His6-tagged recombinant human full-length PRAK expressed in baculovirus infected Sf21 cells assessed as residual activity at 1 uM relative to control
# Chain of Rho-associated protein kinase 2 (Homo sapiens) (O75116 whole entry, looked up, the tested form may be a part): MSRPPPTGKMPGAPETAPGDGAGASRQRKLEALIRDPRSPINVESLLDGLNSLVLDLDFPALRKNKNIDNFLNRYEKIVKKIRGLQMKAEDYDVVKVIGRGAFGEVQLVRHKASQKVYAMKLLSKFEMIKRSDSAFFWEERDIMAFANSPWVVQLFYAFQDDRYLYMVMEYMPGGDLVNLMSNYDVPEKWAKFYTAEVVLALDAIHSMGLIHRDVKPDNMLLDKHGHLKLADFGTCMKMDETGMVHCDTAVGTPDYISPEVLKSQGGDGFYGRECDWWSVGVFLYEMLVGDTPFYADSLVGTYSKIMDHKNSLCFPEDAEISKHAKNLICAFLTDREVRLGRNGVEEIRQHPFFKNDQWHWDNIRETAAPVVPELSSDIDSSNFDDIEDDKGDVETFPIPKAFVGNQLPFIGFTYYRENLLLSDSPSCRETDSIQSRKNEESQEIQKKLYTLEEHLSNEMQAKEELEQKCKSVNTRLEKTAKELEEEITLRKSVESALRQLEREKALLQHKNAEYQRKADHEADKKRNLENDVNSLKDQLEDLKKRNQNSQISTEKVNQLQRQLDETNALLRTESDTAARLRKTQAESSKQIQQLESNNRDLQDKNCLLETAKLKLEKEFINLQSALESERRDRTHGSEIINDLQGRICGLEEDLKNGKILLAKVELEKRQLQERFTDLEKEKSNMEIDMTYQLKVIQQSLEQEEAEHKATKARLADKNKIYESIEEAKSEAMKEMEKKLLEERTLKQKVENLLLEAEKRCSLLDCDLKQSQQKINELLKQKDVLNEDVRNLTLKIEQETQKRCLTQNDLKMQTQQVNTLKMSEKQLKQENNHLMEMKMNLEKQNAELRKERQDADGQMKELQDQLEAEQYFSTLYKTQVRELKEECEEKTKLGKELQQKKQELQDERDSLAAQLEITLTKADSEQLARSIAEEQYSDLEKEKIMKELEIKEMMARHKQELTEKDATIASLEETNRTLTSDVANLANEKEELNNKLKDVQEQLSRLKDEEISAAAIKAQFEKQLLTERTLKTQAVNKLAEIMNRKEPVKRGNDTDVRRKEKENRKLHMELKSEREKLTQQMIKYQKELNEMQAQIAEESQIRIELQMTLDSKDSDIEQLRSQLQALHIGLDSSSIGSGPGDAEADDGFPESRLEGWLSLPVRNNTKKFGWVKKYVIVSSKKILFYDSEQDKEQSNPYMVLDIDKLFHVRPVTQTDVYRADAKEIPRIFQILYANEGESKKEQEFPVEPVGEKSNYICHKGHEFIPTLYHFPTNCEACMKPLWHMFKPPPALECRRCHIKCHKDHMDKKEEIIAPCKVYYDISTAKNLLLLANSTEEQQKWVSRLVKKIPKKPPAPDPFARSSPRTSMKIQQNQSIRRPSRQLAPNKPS
# Chain of Mitogen-activated protein kinase kinase kinase 5 (Homo sapiens) (Q99683 whole entry, the tested form may be a part): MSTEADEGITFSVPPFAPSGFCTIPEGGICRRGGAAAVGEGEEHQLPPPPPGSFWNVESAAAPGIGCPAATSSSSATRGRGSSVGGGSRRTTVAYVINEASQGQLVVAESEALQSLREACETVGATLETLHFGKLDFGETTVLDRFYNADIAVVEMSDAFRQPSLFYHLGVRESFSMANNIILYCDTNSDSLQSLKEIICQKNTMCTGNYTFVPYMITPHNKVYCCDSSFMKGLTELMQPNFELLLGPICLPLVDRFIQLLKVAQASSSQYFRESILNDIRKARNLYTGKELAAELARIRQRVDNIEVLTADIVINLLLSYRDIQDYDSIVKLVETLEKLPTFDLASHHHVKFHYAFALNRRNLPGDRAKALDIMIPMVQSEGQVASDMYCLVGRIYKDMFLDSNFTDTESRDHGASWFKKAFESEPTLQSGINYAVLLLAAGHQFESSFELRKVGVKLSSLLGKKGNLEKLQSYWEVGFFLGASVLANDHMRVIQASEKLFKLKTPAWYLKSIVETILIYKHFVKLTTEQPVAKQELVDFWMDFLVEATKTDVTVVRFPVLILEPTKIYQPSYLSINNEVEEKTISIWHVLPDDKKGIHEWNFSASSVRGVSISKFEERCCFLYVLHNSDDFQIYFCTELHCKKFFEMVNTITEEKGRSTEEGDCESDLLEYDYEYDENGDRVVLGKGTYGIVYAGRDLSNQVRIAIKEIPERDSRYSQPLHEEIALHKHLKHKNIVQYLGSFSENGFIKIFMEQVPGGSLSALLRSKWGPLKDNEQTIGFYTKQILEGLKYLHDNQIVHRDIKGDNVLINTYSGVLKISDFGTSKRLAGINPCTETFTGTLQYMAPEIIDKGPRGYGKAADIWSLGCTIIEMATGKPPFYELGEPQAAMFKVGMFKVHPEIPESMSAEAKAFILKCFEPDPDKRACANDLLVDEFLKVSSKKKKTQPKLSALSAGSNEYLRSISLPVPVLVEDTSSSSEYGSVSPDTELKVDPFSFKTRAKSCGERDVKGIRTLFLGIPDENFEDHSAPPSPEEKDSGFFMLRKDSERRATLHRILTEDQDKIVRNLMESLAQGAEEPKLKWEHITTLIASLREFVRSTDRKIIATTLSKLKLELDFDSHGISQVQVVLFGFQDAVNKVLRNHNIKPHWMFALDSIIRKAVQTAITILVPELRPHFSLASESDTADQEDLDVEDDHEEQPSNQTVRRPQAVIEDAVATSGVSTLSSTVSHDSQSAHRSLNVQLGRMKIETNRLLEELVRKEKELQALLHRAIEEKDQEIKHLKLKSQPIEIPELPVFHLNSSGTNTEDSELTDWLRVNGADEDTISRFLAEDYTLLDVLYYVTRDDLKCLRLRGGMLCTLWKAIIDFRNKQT
# Chain of Testis-specific serine/threonine-protein kinase 1 (Homo sapiens) (Q9BXA7 whole entry): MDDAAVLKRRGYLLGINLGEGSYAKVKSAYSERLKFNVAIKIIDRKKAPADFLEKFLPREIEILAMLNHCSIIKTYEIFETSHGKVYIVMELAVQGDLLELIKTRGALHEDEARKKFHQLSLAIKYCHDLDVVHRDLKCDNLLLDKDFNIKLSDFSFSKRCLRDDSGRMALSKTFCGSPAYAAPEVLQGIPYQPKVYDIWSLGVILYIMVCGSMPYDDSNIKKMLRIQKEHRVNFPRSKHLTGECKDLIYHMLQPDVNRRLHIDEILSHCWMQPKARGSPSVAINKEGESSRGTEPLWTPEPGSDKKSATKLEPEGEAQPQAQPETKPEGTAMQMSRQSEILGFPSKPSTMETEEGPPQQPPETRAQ
# Chain of Tyrosine-protein kinase Mer (Homo sapiens) (Q12866 whole entry, the tested form may be a part): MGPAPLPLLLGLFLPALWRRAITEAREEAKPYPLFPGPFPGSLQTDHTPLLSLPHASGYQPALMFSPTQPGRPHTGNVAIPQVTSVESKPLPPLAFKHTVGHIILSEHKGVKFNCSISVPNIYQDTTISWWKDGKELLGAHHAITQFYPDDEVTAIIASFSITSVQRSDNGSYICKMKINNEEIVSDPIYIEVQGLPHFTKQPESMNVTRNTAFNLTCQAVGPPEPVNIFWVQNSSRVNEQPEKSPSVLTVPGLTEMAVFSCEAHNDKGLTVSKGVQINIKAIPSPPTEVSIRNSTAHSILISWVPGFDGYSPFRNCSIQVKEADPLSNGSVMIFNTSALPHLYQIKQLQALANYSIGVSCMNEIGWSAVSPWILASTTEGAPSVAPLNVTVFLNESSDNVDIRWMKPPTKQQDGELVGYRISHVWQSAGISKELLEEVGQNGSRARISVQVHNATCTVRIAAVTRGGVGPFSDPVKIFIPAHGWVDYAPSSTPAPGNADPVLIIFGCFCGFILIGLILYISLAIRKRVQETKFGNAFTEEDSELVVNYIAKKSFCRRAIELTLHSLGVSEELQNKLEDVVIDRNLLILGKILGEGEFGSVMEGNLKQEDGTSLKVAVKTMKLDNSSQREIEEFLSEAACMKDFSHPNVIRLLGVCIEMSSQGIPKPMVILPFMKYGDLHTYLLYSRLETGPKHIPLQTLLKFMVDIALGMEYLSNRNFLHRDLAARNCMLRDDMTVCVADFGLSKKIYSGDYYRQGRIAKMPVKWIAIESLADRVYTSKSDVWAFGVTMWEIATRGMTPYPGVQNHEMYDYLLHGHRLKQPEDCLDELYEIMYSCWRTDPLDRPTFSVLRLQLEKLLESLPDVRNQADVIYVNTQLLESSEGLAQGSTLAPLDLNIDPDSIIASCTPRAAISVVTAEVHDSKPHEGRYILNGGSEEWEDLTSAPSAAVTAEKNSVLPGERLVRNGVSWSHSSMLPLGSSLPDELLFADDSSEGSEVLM
# Chain of Tyrosine-protein kinase BTK (Homo sapiens) (Q06187 whole entry): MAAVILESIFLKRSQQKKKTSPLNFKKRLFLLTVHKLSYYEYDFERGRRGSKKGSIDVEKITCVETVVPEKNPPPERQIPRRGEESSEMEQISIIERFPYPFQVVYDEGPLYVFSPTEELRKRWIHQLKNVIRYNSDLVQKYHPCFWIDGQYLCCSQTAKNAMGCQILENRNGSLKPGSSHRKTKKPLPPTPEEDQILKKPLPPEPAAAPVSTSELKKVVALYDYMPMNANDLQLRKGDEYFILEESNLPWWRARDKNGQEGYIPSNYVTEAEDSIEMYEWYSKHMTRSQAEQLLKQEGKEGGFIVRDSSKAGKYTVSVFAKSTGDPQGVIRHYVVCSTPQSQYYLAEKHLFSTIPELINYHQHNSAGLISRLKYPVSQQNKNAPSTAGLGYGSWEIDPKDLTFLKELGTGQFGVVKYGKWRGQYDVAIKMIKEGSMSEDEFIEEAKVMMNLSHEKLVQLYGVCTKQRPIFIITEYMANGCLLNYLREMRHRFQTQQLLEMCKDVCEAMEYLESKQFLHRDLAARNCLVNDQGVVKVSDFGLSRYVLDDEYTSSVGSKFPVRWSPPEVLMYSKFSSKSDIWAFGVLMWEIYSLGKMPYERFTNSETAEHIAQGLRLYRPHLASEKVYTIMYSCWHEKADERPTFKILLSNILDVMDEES
smiles,measurement,setting,value
CN1CCN(c2ccc(OC(F)(F)F)c(Nc3ncc4c(n3)-c3c(c(C(N)=O)nn3CCO)CC4)c2)CC1 [ONVANSERTIB],Activity,[1],88%
same,Activity,[2],20%
same,IC50,[3],68 nM
same,IC50,[4],347 nM
same,IC50,[5],93 nM
same,IC50,[6],18 nM
same,IC50,[7],55 nM
same,Activity,[8],113%
same,Activity,[9],132%
same,Activity,[10],83%
same,IC50,[11],277 nM
same,IC50,[12],> 10000 nM
same,Activity,[13],122%
same,Activity,[14],125%
same,IC50,[15],4760 nM
same,IC50,[16],367 nM
same,IC50,[17],90 nM
same,Activity,[18],Active
same,Activity,[19],85%
same,Activity,[20],0.06 g
same,Activity,[21],64%
same,Activity,[22],93%
same,IC50,[23],53 nM
same,IC50,[24],183 nM
same,Activity,[25],Toxic
same,IC50,[26],283 nM
same,IC50,[27],191 nM
same,Activity,[28],77%
